Laboratory results as given in ChEMBL document CHEMBL1153837, “Intracellular pharmacokinetics of once versus twice daily zidovudine and lamivudine in adolescents” (Antimicrob Agents Chemother, 2007).
Blank lines part the entries; values can stand above or below the compound they belong to.

Key:
Homo sapiens [1] = species: Homo sapiens; assay: Tmax in HIV-infected human assessed as zidovudine monophosphate level in PBMC at 600 mg QD for 7 days in presence of Lamivudine; format: ADME, organism-based; settings: in vivo, 168 h
Procedure, shortened: (§1)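 Adolescents on Combivir QD (two tablets) gave a predose morning sample, then bloods at 2, 4, 6, 12 and 24 h. PBMC were lysed in 70% methanol (15 mM Tris pH 7.0) and anion-exchange cartridges separated MP/DP/TP by KCl step elution. Fractions were dephosphorylated with acid phosphatase, then ZDV or 3TC was measured by RIA (LOQ 0.15 ng/ml). Noncompartmental parameters; AUC by trapezoidal method; undetectables set to half LLOQ.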

Homo sapiens [2] = species: Homo sapiens; assay: Cmax in HIV-infected human assessed as zidovudine monophosphate level in PBMC at 600 mg QD for 7 days measured per 10^6 cells in presence of Lamivudine; format: ADME, organism-based; parameters: dose 600 mg; settings: 168 h; procedure, shortened: as §1
Homo sapiens [3] = species: Homo sapiens; assay: AUC in HIV-infected human assessed as zidovudine triphosphate level in PBMC at 600 mg QD for 7 days in presence of Lamivudine; format: ADME, organism-based; settings: in vivo, 168 h; procedure, shortened: as §1
[4] = Half life in HIV-infected human at 600 mg, po qd; settings: in vivo
Homo sapiens [5] = assay: Drug metabolism in HIV-infected human PBMC assessed as zidovudine monophosphate level at 600 mg administered in two courses, first QD for 7 days followed by BID for 7 to 14 days and second course the subjects were switched to the other regimen measured per 10^6 cells in presence of Lamivudine; format: ADME, organism-based
Procedure, shortened: (§2)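 Randomized crossover of Combivir: 600 mg ZDV/300 mg 3TC QD versus 300 mg/150 mg BID, in either order. Predose morning PBMC samples were taken on each regimen. Metabolites were separated on QMA cartridges, acid-phosphatase dephosphorylated, C-18 cleaned and quantified by RIA, reported per 10⁶ cells. Values below LLOQ were imputed as half LLOQ. Regimens were compared by Wilcoxon rank-sum; BID/QD ratios as medians with 95% CI.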

Homo sapiens [6] = species: Homo sapiens; assay: AUC in HIV-infected human assessed as zidovudine diphosphate level in PBMC at 600 mg QD for 7 days in presence of Lamivudine; format: ADME, organism-based; settings: in vivo, 168 h; procedure, shortened: as §1
Homo sapiens [7] = assay: Drug metabolism in HIV-infected human PBMC assessed as zidovudine triphosphate level at 600 mg administered in two courses, first BID for 7 to 14 days followed by QD for 7 days and second course the subjects were switched to the other regimen measured per 10^6 cells in presence of Lamivudine; format: ADME, organism-based; procedure, shortened: as §2
[8] = Half life in HIV-infected human at 300 mg, po bid; settings: in vivo
Homo sapiens [9] = assay: Drug metabolism in HIV-infected human PBMC assessed as zidovudine monophosphate level at 600 mg administered in two courses, first BID for 7 to 14 days followed by QD for 7 days and second course the subjects were switched to the other regimen measured per 10^6 cells in presence of Lamivudine; format: ADME, organism-based; procedure, shortened: as §2
[10] = Half life in HIV-infected human plasma at 1500 mg; format: ADME, cell-free
Homo sapiens [11] = assay: Drug metabolism in HIV-infected human PBMC assessed as zidovudine parent-drug level at 600 mg administered in two courses, first QD for 7 days followed by BID for 7 to 14 days and second course the subjects were switched to the other regimen measured per 10^6 cells in presence of Lamivudine; format: ADME, organism-based; procedure, shortened: as §2
Homo sapiens [12] = species: Homo sapiens; assay: Cmax in HIV-infected human assessed as zidovudine triphosphate level in PBMC at 600 mg QD for 7 days measured per 10^6 cells in presence of Lamivudine; format: ADME, organism-based; parameters: dose 600 mg; settings: 168 h; procedure, shortened: as §1
Homo sapiens [13] = assay: Drug metabolism in HIV-infected human PBMC assessed as zidovudine parent-drug level at 600 mg administered in two courses, first BID for 7 to 14 days followed by QD for 7 days and second course the subjects were switched to the other regimen measured per 10^6 cells in presence of Lamivudine; format: ADME, organism-based; procedure, shortened: as §2
Homo sapiens [14] = species: Homo sapiens; assay: AUC in HIV-infected human assessed as zidovudine monophosphate level in PBMC at 600 mg QD for 7 days in presence of Lamivudine; format: ADME, organism-based; settings: in vivo, 168 h; procedure, shortened: as §1
Homo sapiens [15] = assay: Drug metabolism in HIV-infected human PBMC assessed as zidovudine diphosphate level at 600 mg administered in two courses, first QD for 7 days followed by BID for 7 to 14 days and second course the subjects were switched to the other regimen measured per 10^6 cells in presence of Lamivudine; format: ADME, organism-based; procedure, shortened: as §2
Homo sapiens [16] = species: Homo sapiens; assay: Tmax in HIV-infected human assessed as zidovudine diphosphate level in PBMC at 600 mg QD for 7 days in presence of Lamivudine; format: ADME, organism-based; settings: in vivo, 168 h; procedure, shortened: as §1
Homo sapiens [17] = assay: Drug metabolism in HIV-infected human PBMC assessed as zidovudine diphosphate level at 600 mg administered in two courses, first BID for 7 to 14 days followed by QD for 7 days and second course the subjects were switched to the other regimen measured per 10^6 cells in presence of Lamivudine; format: ADME, organism-based; procedure, shortened: as §2
Homo sapiens [18] = species: Homo sapiens; assay: Cmax in HIV-infected human assessed as zidovudine diphosphate level in PBMC at 600 mg QD for 7 days measured per 10^6 cells in presence of Lamivudine; format: ADME, organism-based; parameters: dose 600 mg; settings: 168 h; procedure, shortened: as §1
Homo sapiens [19] = species: Homo sapiens; assay: Tmax in HIV-infected human assessed as zidovudine triphosphate level in PBMC at 600 mg QD for 7 days in presence of Lamivudine; format: ADME, organism-based; settings: in vivo, 168 h; procedure, shortened: as §1
Homo sapiens [20] = assay: Drug metabolism in HIV-infected human PBMC assessed as zidovudine triphosphate level at 600 mg administered in two courses, first QD for 7 days followed by BID for 7 to 14 days and second course the subjects were switched to the other regimen measured per 10^6 cells in presence of Lamivudine; format: ADME, organism-based; procedure, shortened: as §2
Homo sapiens [21] = species: Homo sapiens; assay: AUC in HIV-infected human assessed as Lamivudine monophosphate level in PBMC at 300 mg QD for 7 days in presence of zidovudine; format: ADME, organism-based; settings: in vivo, 168 h; procedure, shortened: as §1
Homo sapiens [22] = assay: Drug metabolism in HIV-infected human PBMC assessed as lamivudine parent-drug level at 300 mg administered in two courses, first BID for 7 to 14 days followed by QD for 7 days and second course the subjects were switched to the other regimen measured per 10^6 cells in presence of zidovudine
Homo sapiens [23] = assay: Drug metabolism in HIV-infected human PBMC assessed as lamivudine parent-drug level at 300 mg administered in two courses, first QD for 7 days followed by BID for 7 to 14 days and second course the subjects were switched to the other regimen measured per 10^6 cells in presence of zidovudine
Homo sapiens [24] = species: Homo sapiens; assay: Tmax in HIV-infected human assessed as Lamivudine triphosphate level in PBMC at 300 mg QD for 7 days in presence of zidovudine; format: ADME, organism-based; settings: in vivo, 168 h; procedure, shortened: as §1
Homo sapiens [25] = species: Homo sapiens; assay: AUC in HIV-infected human assessed as Lamivudine diphosphate level in PBMC at 300 mg QD for 7 days in presence of zidovudine; format: ADME, organism-based; settings: in vivo, 168 h; procedure, shortened: as §1
Homo sapiens [26] = assay: Drug metabolism in HIV-infected human PBMC assessed as lamivudine monophosphate level at 300 mg administered in two courses, first QD for 7 days followed by BID for 7 to 14 days and second course the subjects were switched to the other regimen measured per 10^6 cells in presence of lamivudine
Homo sapiens [27] = species: Homo sapiens; assay: Tmax in HIV-infected human assessed as Lamivudine diphosphate level in PBMC at 300 mg QD for 7 days in presence of zidovudine; format: ADME, organism-based; settings: in vivo, 168 h; procedure, shortened: as §1
Homo sapiens [28] = species: Homo sapiens; assay: Cmax in HIV-infected human assessed as Lamivudine monophosphate level in PBMC at 300 mg QD for 7 days measured per 10^6 cells in presence of zidovudine; format: ADME, organism-based; parameters: dose 300 mg; settings: 168 h; procedure, shortened: as §1
Homo sapiens [29] = species: Homo sapiens; assay: Tmax in HIV-infected human assessed as Lamivudine monophosphate level in PBMC at 300 mg QD for 7 days in presence of zidovudine; format: ADME, organism-based; settings: in vivo, 168 h; procedure, shortened: as §1
Homo sapiens [30] = species: Homo sapiens; assay: AUC in HIV-infected human assessed as Lamivudine triphosphate level in PBMC at 300 mg QD for 7 days in presence of zidovudine; format: ADME, organism-based; settings: in vivo, 168 h; procedure, shortened: as §1
Homo sapiens [31] = species: Homo sapiens; assay: Cmax in HIV-infected human assessed as Lamivudine diphosphate level in PBMC at 300 mg QD for 7 days measured per 10^6 cells in presence of zidovudine; format: ADME, organism-based; parameters: dose 300 mg; settings: 168 h; procedure, shortened: as §1
Homo sapiens [32] = assay: Drug metabolism in HIV-infected human PBMC assessed as lamivudine monophosphate level at 300 mg administered in two courses, first BID for 7 to 14 days followed by QD for 7 days and second course the subjects were switched to the other regimen measured per 10^6 cells in presence of lamivudine
Homo sapiens [33] = assay: Drug metabolism in HIV-infected human PBMC assessed as lamivudine diphosphate level at 300 mg administered in two courses, first QD for 7 days followed by BID for 7 to 14 days and second course the subjects were switched to the other regimen measured per 10^6 cells in presence of lamivudine
Homo sapiens [34] = species: Homo sapiens; assay: Cmax in HIV-infected human assessed as Lamivudine triphosphate level in PBMC at 300 mg QD for 7 days measured per 10^6 cells in presence of zidovudine; format: ADME, organism-based; parameters: dose 300 mg; settings: 168 h; procedure, shortened: as §1

- Tmax (Homo sapiens [1]): 2.44 h
- Cmax (Homo sapiens [2]): 2997.65 fmol
- AUC (Homo sapiens [3]): 502 fmol
- half-life [4]: 6.3 h
- Drug uptake (Homo sapiens [5]): 76.2 fmol
- AUC (Homo sapiens [6]): 627 fmol
- Drug uptake (Homo sapiens [7]): 15.4 fmol
- half-life [8]: 5.48 h
- Drug uptake (Homo sapiens [9]): 75.3 fmol
- half-life [10]: 1 h
- Drug uptake (Homo sapiens [11]): 23.5 fmol
- Cmax (Homo sapiens [12]): 43.9 fmol
- Drug uptake (Homo sapiens [13]): 23.5 fmol
- AUC (Homo sapiens [14]): 11883 fmol
- Drug uptake (Homo sapiens [15]): 11.5 fmol
- Tmax (Homo sapiens [16]): 3.48 h
- Drug uptake (Homo sapiens [17]): 12.2 fmol
- Cmax (Homo sapiens [18]): 62.47 fmol
- Tmax (Homo sapiens [19]): 4.74 h
- Drug uptake (Homo sapiens [20]): 9.3 fmol
Compound: Cc1cn([C@H]2C[C@H](N=[N+]=[N-])[C@@H](CO)O2)c(=O)[nH]c1=O [ZIDOVUDINE]

- AUC (Homo sapiens [21]): 10.42 pmol
- lamivudine parent-drug uptake (Homo sapiens [22]): 437 pmol
- lamivudine parent-drug uptake (Homo sapiens [23]): 302 pmol
- Tmax (Homo sapiens [24]): 6.67 h
- AUC (Homo sapiens [25]): 70.01 pmol
- lamivudine monophosphate uptake (Homo sapiens [26]): 282 pmol
- Tmax (Homo sapiens [27]): 6.37 h
- Cmax (Homo sapiens [28]): 760 fmol
- Tmax (Homo sapiens [29]): 6.3 h
- AUC (Homo sapiens [30]): 65.19 pmol
- Cmax (Homo sapiens [31]): 4424 fmol
- lamivudine monophosphate uptake (Homo sapiens [32]): 396 pmol
- lamivudine diphosphate uptake (Homo sapiens [33]): 1934 pmol
- Cmax (Homo sapiens [34]): 4840 fmol
Compound: Nc1ccn([C@@H]2CS[C@H](CO)O2)c(=O)n1 [LAMIVUDINE]
